The text below walks through data of ChEMBL document CHEMBL1153784, “Synthesis, characterization, antiamoebic activity and toxicity of novel bisdioxazole derivatives” (Eur J Med Chem, 2009).

In one data set the test system is Entamoeba histolytica. Nature of the data set: Antiamoebic activity against Entamoeba histolytica HM1:IMSS trophozoites after 72 hrs by microdilution method. It counts as functional, organism-based. Summed up: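 Trophozoites grown in Diamond TYIS-33 medium in 96-well plates; amoebae detached by chilling on ice. Compounds from freshly prepared 1 mg/ml DMSO stocks, twofold serial dilutions, DMSO at most 0.016%. Plates gassed with nitrogen 10 min, incubated 37 °C 72 h, washed with 0.9% NaCl, stained, dye released with 0.1 N NaOH, OD 490 nm. IC50 by linear regression of % inhibition vs log dose. Triplicate wells, repeated thrice.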
Background: Broth dilution looks for growth in wells or tubes with falling amounts of substance.

Data set [1] can be described thus: Toxicity in rat H9c2 cells assessed as cell viability at 12.5 ug/ml after 48 hrs by MTT assay. It counts as cell-based. The note with it: read-out: Activity. A digest of the protocol:
(§1)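 Subconfluent H9c2 cardiac myoblasts exposed to increasing compound concentrations for 48 h at 37 °C in 5% CO2, with an untreated control. Cells washed in PBS, given 5 mg/ml MTT for 45 min at 37 °C. Crystals dissolved in acid isopropanol, absorbance read at 570 nm. Viability = absorbance of treated relative to untreated cells. Run in triplicate.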
(Tetrazolium assays rely on reduction of a dye to a coloured formazan, in cell work by metabolically active cells.)

Data set [2] can be described thus: Toxicity in rat H9c2 cells after 48 hrs by MTT assay. It counts as cell-based. A digest of the protocol:
as §1

The nature of data set [3]: Safety index, ratio of IC50 for rat H9c2 cells to IC50 for Entamoeba histolytica HM1:IMSS trophozoites. The note with it: read-out: Ratio IC50. The data set is classed as toxicity, cell-based.

In general, IC50 refers to the concentration that inhibits the measured activity by half. Lower therefore signals higher potency.

Structures are written as SMILES. Some results are limits rather than exact numbers.

For `COc1ccc(C2ON=C(c3ccc(C4=NOC(c5ccc(OC)c(OC)c5)O4)cc3)O2)cc1OC` (stereo not given), half-maximal inhibition in the data set on Entamoeba histolytica (IC50) was put at 4.38 µM. That is a single-digit micromolar value.
Turning to `CCc1ccc(C2ON=C(c3ccc(C4=NOC(c5ccc(CC)cc5)O4)cc3)O2)cc1` (stereo not given), inhibition in the data set on Entamoeba histolytica was half-maximal at 2.78 µM (IC50).
For the compound `CC(C)c1ccc(C2ON=C(c3ccc(C4=NOC(c5ccc(C(C)C)cc5)O4)cc3)O2)cc1` (stereo not given), half-maximal inhibition in the data set on Entamoeba histolytica (IC50) required 4.65 µM.
As for `COc1ccc(C2ON=C(c3ccc(C4=NOC(c5ccc(OC)cc5)O4)cc3)O2)cc1` (stereo not given), the viability at 48 h, 12.5 ug/ml in data set [1] was 89%. Moreover, the IC50 in the data set with Entamoeba histolytica was 1.01 µM. The compound also registered an IC50 at 48 h in data set [2] of more than 17 µM. Besides, in data set [3], the selectivity ratio was more than 16.8.
`O/N=C/c1ccc(/C=N/O)cc1` yielded an IC50 in the data set on Entamoeba histolytica of 5.73 µM. In other words, the single-digit micromolar range.
In the data set with Entamoeba histolytica, `Clc1ccc(C2ON=C(c3ccc(C4=NOC(c5ccc(Cl)c(Cl)c5)O4)cc3)O2)cc1Cl` (stereo not given) had an IC50 of 6.1 µM.
For the compound `Cc1ccc(C2ON=C(c3ccc(C4=NOC(c5ccc(C)cc5)O4)cc3)O2)cc1` (stereo not given), the viability at 48 h, 12.5 ug/ml in data set [1] is 82%. This compound also showed an IC50 in the data set with Entamoeba histolytica of 1.05 µM. The same compound gave an IC50 at 48 h in data set [2] of 49 µM. Also, the selectivity ratio in data set [3] was found to be 46.7.
In the case of `Clc1ccccc1C1ON=C(c2ccc(C3=NOC(c4ccccc4Cl)O3)cc2)O1` (stereo not given), in data set [1], the viability at 48 h, 12.5 ug/ml came out at 96.2%. This compound also returned an IC50 with Entamoeba histolytica of 1.22 µM. In data set [2], this compound had an IC50 at 48 h of 34 µM. For the same compound, the selectivity ratio in data set [3] is 27.9.
`Clc1cccc(C2ON=C(c3ccc(C4=NOC(c5cccc(Cl)c5)O4)cc3)O2)c1` (stereo not given): the viability at 48 h, 12.5 ug/ml in data set [1] was found to be 83.5%. Also, in the data set on Entamoeba histolytica, the IC50 stood at 1.41 µM. For the same compound, in data set [2], the midpoint of inhibition, the IC50 at 48 h, lay at 8 µM. For the same compound, in data set [3], the selectivity ratio was 5.67.
The compound `Clc1ccc(C2ON=C(c3ccc(C4=NOC(c5ccc(Cl)cc5)O4)cc3)O2)cc1` (stereo not given) showed an IC50 with Entamoeba histolytica of 4.21 µM. This lies in the single-digit micromolar range.
In the data set on Entamoeba histolytica, `c1ccc(C2ON=C(c3ccc(C4=NOC(c5ccccc5)O4)cc3)O2)cc1` (stereo not given) came in with an IC50 of 3.96 µM.
For the compound `Cc1ncc([N+](=O)[O-])n1CCO` [METRONIDAZOLE], the IC50 at 48 h in data set [2] was more than 116 µM. Besides, in data set [3], the selectivity ratio is more than 64.4.
